From ChEMBL document CHEMBL1139407, “Pyridyl and thiazolyl bisamide CSF-1R inhibitors for the treatment of cancer” (Bioorg Med Chem Lett, 2008)

tested on: not listed separately; test: Half life in rat at 3 mg/kg, iv and 10 mg/kg, po; assay type: ADME, organism-based; conditions: in vivo

Row | Structure (SMILES) | half-life [h]
1 | Cc1ncc(NC(=O)c2cc(NC(=O)c3cc(F)cc(C(F)(F)F)c3)ccc2Cl)s1 | 7.3
2 | Cc1cccc(C(=O)Nc2ccc(Cl)c(C(=O)Nc3cccnc3)c2)c1 | 0.8
3 | O=C(Nc1ccc(Cl)c(C(=O)Nc2cncs2)c1)c1cccc(Cl)c1 | 0.5
4 | Cc1ncc(NC(=O)c2cc(NC(=O)c3cccc(Cl)c3)ccc2Cl)s1 | 0.9
5 | Cc1cc(C)cc(C(=O)Nc2ccc(Cl)c(C(=O)Nc3cnc(C)s3)c2)c1 | 1.3
6 | O=C(Nc1ccc(Cl)c(C(=O)Nc2cccnc2)c1)c1cccc(C(F)(F)F)c1 | 1
7 | O=C(Nc1ccc(Cl)c(C(=O)Nc2cncs2)c1)c1cccc(C(F)(F)F)c1 | 1.2
8 | O=C(Nc1ccc(Cl)c(C(=O)Nc2cccnc2)c1)c1cccc(Cl)c1 | 1.1
9 | CC(C)c1ncc(NC(=O)c2cc(NC(=O)c3cccc(C(F)(F)F)c3)ccc2Cl)s1 | 1
10 | Cc1ccc(NC(=O)c2cccc(C(F)(F)F)c2)cc1C(=O)Nc1cccnc1 | 1

target: Macrophage colony-stimulating factor 1 receptor (Homo sapiens, UniProt P07333); test: Inhibition of CSF1R; conditions: not given
Sequence (P07333 whole entry): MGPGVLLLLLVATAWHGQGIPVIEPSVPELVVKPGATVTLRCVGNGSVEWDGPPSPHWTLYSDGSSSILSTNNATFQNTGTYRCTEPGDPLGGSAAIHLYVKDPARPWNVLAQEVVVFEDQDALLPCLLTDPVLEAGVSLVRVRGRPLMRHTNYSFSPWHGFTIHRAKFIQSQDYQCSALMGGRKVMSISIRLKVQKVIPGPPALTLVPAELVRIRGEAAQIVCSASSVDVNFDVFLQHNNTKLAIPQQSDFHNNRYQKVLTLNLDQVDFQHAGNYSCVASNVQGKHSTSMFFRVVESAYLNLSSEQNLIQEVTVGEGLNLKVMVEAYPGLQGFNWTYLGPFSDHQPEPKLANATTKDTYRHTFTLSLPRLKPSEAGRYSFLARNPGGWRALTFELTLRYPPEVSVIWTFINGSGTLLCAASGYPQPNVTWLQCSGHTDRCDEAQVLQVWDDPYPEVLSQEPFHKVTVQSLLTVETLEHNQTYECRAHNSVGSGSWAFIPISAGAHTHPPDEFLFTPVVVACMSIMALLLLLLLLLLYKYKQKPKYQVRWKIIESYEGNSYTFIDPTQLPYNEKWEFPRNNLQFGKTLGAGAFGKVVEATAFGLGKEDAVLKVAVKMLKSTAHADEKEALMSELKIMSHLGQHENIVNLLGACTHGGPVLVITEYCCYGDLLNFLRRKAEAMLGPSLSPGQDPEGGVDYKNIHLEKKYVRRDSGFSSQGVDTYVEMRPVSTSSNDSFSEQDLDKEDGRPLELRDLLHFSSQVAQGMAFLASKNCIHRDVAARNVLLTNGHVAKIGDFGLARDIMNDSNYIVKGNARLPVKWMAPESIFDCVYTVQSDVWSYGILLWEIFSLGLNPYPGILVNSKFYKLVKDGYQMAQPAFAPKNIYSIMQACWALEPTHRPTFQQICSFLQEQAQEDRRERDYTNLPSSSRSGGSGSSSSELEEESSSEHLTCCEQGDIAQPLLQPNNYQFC

Row | Structure (SMILES) | IC50 [µM]
11 | Cc1ncc(NC(=O)c2cc(NC(=O)c3cccc(C(F)(F)F)c3)ccc2C)s1 | 0.01
12 | Cc1ncc(NC(=O)c2cc(NC(=O)c3cc(F)cc(C(F)(F)F)c3)ccc2Cl)s1 | 0.007
13 | Cc1cc(C)cc(C(=O)Nc2ccc(C)c(C(=O)Nc3cnc(C)s3)c2)c1 | 0.004
14 | Cc1cccc(C(=O)Nc2ccc(Cl)c(C(=O)Nc3cccnc3)c2)c1 | 0.01
15 | Cc1cc(C)cc(C(=O)Nc2ccc(Cl)c(C(=O)Nc3cccnc3)c2)c1 | 0.008
16 | CN(C)c1cccc(C(=O)Nc2ccc(Cl)c(C(=O)Nc3cccnc3)c2)c1 | 0.016
17 | O=C(Nc1ccc(Cl)c(C(=O)Nc2cncs2)c1)c1cccc(Cl)c1 | 0.005
18 | Cc1ncc(NC(=O)c2cc(NC(=O)c3cccc(Cl)c3)ccc2Cl)s1 | 0.004
19 | Cc1ncc(NC(=O)c2cc(NC(=O)c3cccc(Cl)c3)ccc2C)s1 | 0.007
20 | Cc1cc(C)cc(C(=O)Nc2ccc(Cl)c(C(=O)Nc3cnc(C)s3)c2)c1 | 0.006
21 | Cc1ccc(C(=O)Nc2cccc(C(F)(F)F)c2)cc1C(=O)Nc1cccnc1 | 6.9
22 | O=C(Nc1ccc(Cl)c(C(=O)Nc2cccnc2)c1)c1cccc(C(F)(F)F)c1 | 0.016
23 | Cc1ccc(C(=O)Nc2cccc(C(F)(F)F)c2)cc1NC(=O)c1cccnc1 | 0.032
24 | Cc1ncc(NC(=O)c2cc(NC(=O)c3cc(F)cc(Cl)c3)ccc2Cl)s1 | 0.011
25 | Cc1cc(C)cc(C(=O)Nc2ccc(Cl)c(C(=O)Nc3cncs3)c2)c1 | 0.003
26 | O=C(Nc1ccc(Cl)c(C(=O)Nc2cccnc2)c1)c1ccc(Cl)c(Cl)c1 | 0.003
27 | Cc1ccc(NC(=O)c2cccc(C(F)(F)F)c2)cc1NC(=O)c1cccnc1 | 0.011
28 | O=C(Nc1ccc(Cl)c(C(=O)Nc2cccnc2)c1)c1cccc(Br)c1 | 0.014
29 | Cc1cc(C)cc(C(=O)Nc2ccc(Cl)c(C(=O)Nc3cnc(C(C)C)s3)c2)c1 | 0.031
30 | Cc1ccc(NC(=O)c2cccc(C(F)(F)F)c2)cc1C(=O)Nc1ccccc1 | > 50
31 | O=C(Nc1ccc(Cl)c(C(=O)Nc2cncs2)c1)c1cccc(C(F)(F)F)c1 | 0.003
32 | COc1cccc(C(=O)Nc2ccc(Cl)c(C(=O)Nc3cccnc3)c2)c1 | 0.009
33 | O=C(Nc1ccc(Cl)c(C(=O)Nc2cccnc2)c1)c1cccc(Cl)c1 | 0.01
34 | Cc1ccc(NC(=O)c2cccc(N(C)S(C)(=O)=O)c2)cc1NC(=O)c1ccc2ncccc2c1 | 0.089
35 | CC(C)c1ncc(NC(=O)c2cc(NC(=O)c3cccc(C(F)(F)F)c3)ccc2Cl)s1 | 0.013
36 | Cc1ccc(C(=O)Nc2ccc(Cl)c(C(=O)Nc3cccnc3)c2)cc1C | 0.005
37 | O=C(Nc1ccc(Cl)c(C(=O)Nc2cnc(C3CC3)s2)c1)c1cccc(C(F)(F)F)c1 | 0.14
38 | Cc1ccc(NC(=O)c2cccc(C(F)(F)F)c2)cc1C(=O)Nc1cccnc1 | 0.037
39 | O=C(Nc1ccc(Cl)c(C(=O)Nc2cccnc2)c1)c1cccc(F)c1 | 0.025
40 | O=C(Nc1ccc(Cl)c(C(=O)Nc2cccnc2)c1)c1cc(Cl)cc(Cl)c1 | 0.003

tested on: NIH3T3; test: Antiproliferative activity against mouse 3T3 cells expressing human CSF1R after 72 hrs by Celltiter assay; assay type: functional; conditions: not given
Method in brief: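 3T3 cells engineered with human full-length CSF-1R, seeded in phenol red-free DMEM with 0.05% BSA and incubated overnight. Treated with DMEM containing 80 ng/ml M-CSF plus insulin, transferrin and selenium at multiple compound concentrations. […] Growth read by MTS-type CellTiter 96 Aqueous One after 72 h.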

Row | Structure (SMILES) | Activity [µM]
41 | Cc1ncc(NC(=O)c2cc(NC(=O)c3cccc(C(F)(F)F)c3)ccc2C)s1 | 0.11
42 | Cc1ncc(NC(=O)c2cc(NC(=O)c3cc(F)cc(C(F)(F)F)c3)ccc2Cl)s1 | 0.11
43 | Cc1cc(C)cc(C(=O)Nc2ccc(C)c(C(=O)Nc3cnc(C)s3)c2)c1 | 0.1
44 | Cc1cccc(C(=O)Nc2ccc(Cl)c(C(=O)Nc3cccnc3)c2)c1 | 0.24
45 | Cc1cc(C)cc(C(=O)Nc2ccc(Cl)c(C(=O)Nc3cccnc3)c2)c1 | 0.05
46 | CN(C)c1cccc(C(=O)Nc2ccc(Cl)c(C(=O)Nc3cccnc3)c2)c1 | 0.77
47 | O=C(Nc1ccc(Cl)c(C(=O)Nc2cncs2)c1)c1cccc(Cl)c1 | 0.52
48 | Cc1ncc(NC(=O)c2cc(NC(=O)c3cccc(Cl)c3)ccc2Cl)s1 | 0.18
49 | Cc1ncc(NC(=O)c2cc(NC(=O)c3cccc(Cl)c3)ccc2C)s1 | 0.32
50 | Cc1cc(C)cc(C(=O)Nc2ccc(Cl)c(C(=O)Nc3cnc(C)s3)c2)c1 | 0.06
51 | O=C(Nc1ccc(Cl)c(C(=O)Nc2cccnc2)c1)c1cccc(C(F)(F)F)c1 | 0.14
52 | Cc1ccc(C(=O)Nc2cccc(C(F)(F)F)c2)cc1NC(=O)c1cccnc1 | 1.34
53 | Cc1ncc(NC(=O)c2cc(NC(=O)c3cc(F)cc(Cl)c3)ccc2Cl)s1 | 0.13
54 | Cc1cc(C)cc(C(=O)Nc2ccc(Cl)c(C(=O)Nc3cncs3)c2)c1 | 0.11
55 | O=C(Nc1ccc(Cl)c(C(=O)Nc2cccnc2)c1)c1ccc(Cl)c(Cl)c1 | 0.09
56 | Cc1ccc(NC(=O)c2cccc(C(F)(F)F)c2)cc1NC(=O)c1cccnc1 | 2.15
57 | O=C(Nc1ccc(Cl)c(C(=O)Nc2cccnc2)c1)c1cccc(Br)c1 | 0.26
58 | Cc1cc(C)cc(C(=O)Nc2ccc(Cl)c(C(=O)Nc3cnc(C(C)C)s3)c2)c1 | 0.11
59 | CCN(CC)CCNC(=O)c1c(C)[nH]c(/C=C2\C(=O)Nc3ccc(F)cc32)c1C.O=C(O)C[C@H](O)C(=O)O [SUNITINIB MALATE] | 0.09
60 | Cc1ccc(NC(=O)c2cccc(C(F)(F)F)c2)cc1C(=O)Nc1ccccc1 | >10
61 | O=C(Nc1ccc(Cl)c(C(=O)Nc2cncs2)c1)c1cccc(C(F)(F)F)c1 | 0.27
62 | COc1cccc(C(=O)Nc2ccc(Cl)c(C(=O)Nc3cccnc3)c2)c1 | 0.94
63 | O=C(Nc1ccc(Cl)c(C(=O)Nc2cccnc2)c1)c1cccc(Cl)c1 | 0.33
64 | CC(C)c1ncc(NC(=O)c2cc(NC(=O)c3cccc(C(F)(F)F)c3)ccc2Cl)s1 | 0.15
65 | Cc1ccc(C(=O)Nc2ccc(Cl)c(C(=O)Nc3cccnc3)c2)cc1C | 0.15
66 | O=C(Nc1ccc(Cl)c(C(=O)Nc2cnc(C3CC3)s2)c1)c1cccc(C(F)(F)F)c1 | 0.1
67 | Cc1ccc(NC(=O)c2cccc(C(F)(F)F)c2)cc1C(=O)Nc1cccnc1 | 0.23
68 | O=C(Nc1ccc(Cl)c(C(=O)Nc2cccnc2)c1)c1cccc(F)c1 | 1.64
69 | O=C(Nc1ccc(Cl)c(C(=O)Nc2cccnc2)c1)c1cc(Cl)cc(Cl)c1 | 0.13

tested on: not listed separately; test: Clearance in rat at 3 mg/kg, iv and 10 mg/kg, po; assay type: ADME, organism-based; conditions: in vivo

Row | Structure (SMILES) | clearance [L/h/kg]
70 | Cc1ncc(NC(=O)c2cc(NC(=O)c3cc(F)cc(C(F)(F)F)c3)ccc2Cl)s1 | 0.12
71 | Cc1cccc(C(=O)Nc2ccc(Cl)c(C(=O)Nc3cccnc3)c2)c1 | 1.8
72 | O=C(Nc1ccc(Cl)c(C(=O)Nc2cncs2)c1)c1cccc(Cl)c1 | 3.24
73 | Cc1ncc(NC(=O)c2cc(NC(=O)c3cccc(Cl)c3)ccc2Cl)s1 | 0.72
74 | Cc1cc(C)cc(C(=O)Nc2ccc(Cl)c(C(=O)Nc3cnc(C)s3)c2)c1 | 0.84
75 | O=C(Nc1ccc(Cl)c(C(=O)Nc2cccnc2)c1)c1cccc(C(F)(F)F)c1 | 1.2
76 | O=C(Nc1ccc(Cl)c(C(=O)Nc2cncs2)c1)c1cccc(C(F)(F)F)c1 | 3.48
77 | O=C(Nc1ccc(Cl)c(C(=O)Nc2cccnc2)c1)c1cccc(Cl)c1 | 0.96
78 | CC(C)c1ncc(NC(=O)c2cc(NC(=O)c3cccc(C(F)(F)F)c3)ccc2Cl)s1 | 2.22
79 | Cc1ccc(NC(=O)c2cccc(C(F)(F)F)c2)cc1C(=O)Nc1cccnc1 | 0.96

tested on: not listed separately; test: Bioavailability in rat at 3 mg/kg, iv and 10 mg/kg, po; assay type: ADME, organism-based; conditions: in vivo

Row | Structure (SMILES) | bioavailability [%]
80 | Cc1ncc(NC(=O)c2cc(NC(=O)c3cc(F)cc(C(F)(F)F)c3)ccc2Cl)s1 | 31
81 | Cc1cccc(C(=O)Nc2ccc(Cl)c(C(=O)Nc3cccnc3)c2)c1 | 28
82 | O=C(Nc1ccc(Cl)c(C(=O)Nc2cncs2)c1)c1cccc(Cl)c1 | 20
83 | Cc1ncc(NC(=O)c2cc(NC(=O)c3cccc(Cl)c3)ccc2Cl)s1 | 43
84 | Cc1cc(C)cc(C(=O)Nc2ccc(Cl)c(C(=O)Nc3cnc(C)s3)c2)c1 | 27
85 | O=C(Nc1ccc(Cl)c(C(=O)Nc2cccnc2)c1)c1cccc(C(F)(F)F)c1 | 76
86 | O=C(Nc1ccc(Cl)c(C(=O)Nc2cncs2)c1)c1cccc(C(F)(F)F)c1 | 40
87 | O=C(Nc1ccc(Cl)c(C(=O)Nc2cccnc2)c1)c1cccc(Cl)c1 | 33
88 | CC(C)c1ncc(NC(=O)c2cc(NC(=O)c3cccc(C(F)(F)F)c3)ccc2Cl)s1 | 65
89 | Cc1ccc(NC(=O)c2cccc(C(F)(F)F)c2)cc1C(=O)Nc1cccnc1 | 40

tested on: not listed separately; test: Volume of distribution at steady state in rat at 3 mg/kg, iv and 10 mg/kg, po; assay type: ADME, organism-based; conditions: in vivo, read-out: Vdss

Row | Structure (SMILES) | Vd [L/kg]
90 | Cc1ncc(NC(=O)c2cc(NC(=O)c3cc(F)cc(C(F)(F)F)c3)ccc2Cl)s1 | 1.4
91 | Cc1cccc(C(=O)Nc2ccc(Cl)c(C(=O)Nc3cccnc3)c2)c1 | 1.3
92 | O=C(Nc1ccc(Cl)c(C(=O)Nc2cncs2)c1)c1cccc(Cl)c1 | 1.8
93 | Cc1ncc(NC(=O)c2cc(NC(=O)c3cccc(Cl)c3)ccc2Cl)s1 | 0.9
94 | Cc1cc(C)cc(C(=O)Nc2ccc(Cl)c(C(=O)Nc3cnc(C)s3)c2)c1 | 1.2
95 | O=C(Nc1ccc(Cl)c(C(=O)Nc2cccnc2)c1)c1cccc(C(F)(F)F)c1 | 1.5
96 | O=C(Nc1ccc(Cl)c(C(=O)Nc2cncs2)c1)c1cccc(C(F)(F)F)c1 | 4.2
97 | O=C(Nc1ccc(Cl)c(C(=O)Nc2cccnc2)c1)c1cccc(Cl)c1 | 1.4
98 | CC(C)c1ncc(NC(=O)c2cc(NC(=O)c3cccc(C(F)(F)F)c3)ccc2Cl)s1 | 2.2
99 | Cc1ccc(NC(=O)c2cccc(C(F)(F)F)c2)cc1C(=O)Nc1cccnc1 | 1

tested on: Mus musculus; test: Inhibition of phosphorylated CSF1R level in 3T3/CSF1R mutant cells xenografted nude mouse at 50 mg/kg, po after 6 hrs by ELISA; assay type: functional; conditions: not given
Method in brief: (§1)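 3T3 cells expressing constitutively active human mutant full-length CSF-1R (301–969) were implanted subcutaneously at 5 × 10⁶ cells in female nude mice and grown to tumors >250 mm³. After dosing, tumors were assayed for pCSF-1R by ELISA, and plasma was sampled for drug levels.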

Row | Structure (SMILES) | inhibition in vivo at 50 mg/kg [%]
100 | Cc1ncc(NC(=O)c2cc(NC(=O)c3cc(F)cc(C(F)(F)F)c3)ccc2Cl)s1 | 100
101 | Cc1cc(C)cc(C(=O)Nc2ccc(Cl)c(C(=O)Nc3cnc(C)s3)c2)c1 | 60

tested on: Mus musculus; test: Inhibition of phosphorylated CSF1R level in 3T3/CSF1R mutant cells xenografted nude mouse at 50 mg/kg, po after 2 hrs by ELISA; assay type: functional; conditions: not given; method in brief: as §1

Row | Structure (SMILES) | inhibition in vivo at 50 mg/kg [%]
102 | Cc1ncc(NC(=O)c2cc(NC(=O)c3cc(F)cc(C(F)(F)F)c3)ccc2Cl)s1 | 100
103 | Cc1cc(C)cc(C(=O)Nc2ccc(Cl)c(C(=O)Nc3cnc(C)s3)c2)c1 | 90
